ChEMBL document CHEMBL1649328, “Assessment of pandemic and seasonal influenza A (H1N1) virus susceptibility to neuraminidase inhibitors in three enzyme activity inhibition assays” (Antimicrob Agents Chemother, 2010)

Assays:
Influenza A virus [1] = experiment: Antiviral activity against influenza A (A/North Carolina/01/2009 (H1N1)) virus harboring neuraminidase H275Y mutant after 16 to 18 hrs by fetuin substrate based colorimetric assay; assay type: functional, organism-based
In short: (§1)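 Colorimetric NA inhibition with fetuin substrate. Virus was diluted in NA-Star buffer (26 mM MES, 4 mM CaCl2, pH 6.0) to give OD549 of 0.4–0.8 after 18 h. It was preincubated with ten half-log inhibitor dilutions (0.03–1,000 nM final) for 1 h at 37°C, then with fetuin (5.5 mg/ml final) for 16–18 h at 37°C. Released sialic acid was read at 549 nm after periodate/TBA reaction and butanol extraction. IC50 came from a Vmax·[1−x/(K+x)] fit, mean of ≥2 experiments.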

Influenza A virus [2] = experiment: Antiviral activity against influenza A (A/Osaka/180/2009 (H1N1)) virus harboring neuraminidase H275Y mutant after 30 mins by NA-star substrate based chemiluminescent assay; assay type: functional, organism-based
In short: (§2)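 Titrated virus in NA-Star buffer (26 mM MES, 4 mM CaCl2, pH 6.0) was preincubated with ten half-log inhibitor dilutions (0.03–1,000 nM final) for 30 min at 37°C, then with substrate for 30 min at room temperature. Accelerator solution was added and luminescence read for 0.1 s. IC50 came from a Vmax·[1−x/(K+x)] fit, mean of ≥3 experiments.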

Influenza A virus [3] = experiment: Antiviral activity against influenza A (A/North Carolina/01/2009 (H1N1)) virus harboring neuraminidase H275Y mutant after 30 mins by NA-star substrate based chemiluminescent assay; assay type: functional, organism-based; in short: as §2
Influenza A virus [4] = experiment: Ratio of IC50 for influenza A (A/New York/18/2009 (H1N1)) virus harboring neuraminidase H275Y mutant to IC50 for influenza A (A/Washington/10/2008 (H1N1)) virus expressing wild type enzyme by fetuin substrate based colorimetric assay; assay type: functional
Influenza A virus [5] = experiment: Antiviral activity against influenza A (A/Singapore/57/2009 (H1N1)) virus harboring neuraminidase H275Y mutant after 30 mins by MUNANA substrate based fluorometric assay; assay type: functional, organism-based
In short: (§3)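 Fluorometric NA inhibition with MUNANA (100 μM final). Titrated virus in NA-Star buffer (26 mM MES, 4 mM CaCl2, pH 6.0) was preincubated with ten half-log inhibitor dilutions (0.03–1,000 nM final) for 30 min at 37°C, then with substrate for 30 min at 37°C. The reaction was stopped with 0.1 M glycine in 25% ethanol, pH 10.7, and 4-methylumbelliferone was read at ex 365/em 450 nm. IC50 came from a Vmax·[1−x/(K+x)] fit, mean of ≥3 experiments.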

Influenza A virus [6] = experiment: Ratio of IC50 for influenza A (A/Montana/02/2009 (H1N1)) virus harboring neuraminidase H275Y mutant to IC50 for influenza A (A/Washington/29/2009 (H1N1)) virus expressing wild type enzyme by NA-star substrate based chemiluminescent assay; assay type: functional
Influenza A virus [7] = experiment: Antiviral activity against influenza A (A/Singapore/57/2009 (H1N1)) virus harboring neuraminidase H275Y mutant after 16 to 18 hrs by fetuin substrate based colorimetric assay; assay type: functional, organism-based; in short: as §1
Influenza A virus [8] = experiment: Ratio of IC50 for influenza A (A/Singapore/91/2009 (H1N1))virus harboring neuraminidase H275Y mutant to IC50 for influenza A (A/Washington/29/2009 (H1N1)) virus expressing wild type enzyme by MUNANA substrate based fluorometric assay; assay type: functional
In short: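 Fluorometric NA inhibition in MES/CaCl2 buffer, pH 6.0. Virus preincubated 30 min at 37°C with ten half-log inhibitor dilutions (0.03–1,000 nM final), then MUNANA (100 μM final) added for 30 min at 37°C. Stopped with 0.1 M glycine in 25% ethanol, pH 10.7. Read at ex 365/em 450 nm. IC50 curve-fitted, mean of ≥3 experiments. Ratio is variant IC50 over wild-type reference IC50.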

Influenza A virus [9] = experiment: Ratio of IC50 for influenza A (A/Hong Kong/2369/2009 (H1N1)) virus harboring neuraminidase H275Y mutant to IC50 for influenza A (A/Washington/29/2009 (H1N1)) virus expressing wild type enzyme by MUNANA substrate based fluorometric assay; assay type: functional
Influenza A virus [10] = experiment: Antiviral activity against influenza A (A/Osaka/180/2009 (H1N1)) virus harboring neuraminidase H275Y mutant after 16 to 18 hrs by fetuin substrate based colorimetric assay; assay type: functional, organism-based; in short: as §1
Influenza A virus [11] = experiment: Ratio of IC50 for influenza A (A/Singapore/57/2009 (H1N1)) virus harboring neuraminidase H275Y mutant to IC50 for influenza A (A/Washington/29/2009 (H1N1)) virus expressing wild type enzyme by fetuin substrate based colorimetric assay; assay type: functional
In short: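 Colorimetric NA inhibition using a virus dilution that gave 0.4–0.8 OD549. Virus preincubated 1 h at 37°C with half-log inhibitor dilutions (0.03–1,000 nM final) in MES/CaCl2 pH 6.0 buffer. Fetuin (5.5 mg/ml final) then added for 18 h at 37°C. Released sialic acid detected by periodate oxidation and thiobarbituric acid, butanol extraction, read at 549 nm. IC50 curve-fitted, ≥2 experiments. Ratio is variant IC50 over wild-type reference IC50.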

Influenza A virus [12] = experiment: Antiviral activity against influenza A (A/Washington/29/2009 (H1N1)) virus harboring neuraminidase H275Y mutant after 16 to 18 hrs by fetuin substrate based colorimetric assay; assay type: functional, organism-based; in short: as §1
Influenza A virus [13] = experiment: Ratio of IC50 for influenza A (A/Washington/29/2009 (H1N1)) virus harboring neuraminidase H275Y mutant to IC50 for influenza A (A/Washington/29/2009 (H1N1)) virus expressing wild type enzyme by NA-star substrate based chemiluminescent assay; assay type: functional
In short: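 Chemiluminescent NA inhibition in MES 26 mM/CaCl2 4 mM buffer, pH 6.0. […] Luminescence read for 0.1 s. IC50 from the fit y = Vmax·{1 − [x/(K + x)]}, mean of ≥3 experiments. Ratio is the H275Y variant IC50 over the pandemic wild-type reference IC50.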

Influenza A virus [14] = experiment: Antiviral activity against influenza A (A/Washington/29/2009 (H1N1)) virus harboring neuraminidase H275Y mutant after 30 mins by MUNANA substrate based fluorometric assay; assay type: functional, organism-based; in short: as §3
Influenza A virus [15] = experiment: Antiviral activity against influenza A (A/Hong Kong/2369/2009 (H1N1)) virus harboring neuraminidase H275Y mutant after 30 mins by NA-star substrate based chemiluminescent assay; assay type: functional, organism-based; in short: as §2
Influenza A virus [16] = experiment: Ratio of IC50 for influenza A (A/Montana/02/2009 (H1N1)) virus harboring neuraminidase H275Y mutant to IC50 for influenza A (A/Washington/29/2009 (H1N1)) virus expressing wild type enzyme by MUNANA substrate based fluorometric assay; assay type: functional
Influenza A virus [17] = experiment: Antiviral activity against influenza A (A/Osaka/180/2009 (H1N1)) virus harboring neuraminidase H275Y mutant after 30 mins by MUNANA substrate based fluorometric assay; assay type: functional, organism-based; in short: as §3
Influenza A virus [18] = experiment: Ratio of IC50 for influenza A (A/New York/18/2009 (H1N1)) virus harboring neuraminidase H275Y mutant to IC50 for influenza A (A/Washington/10/2008 (H1N1)) virus expressing wild type enzyme by MUNANA substrate based fluorometric assay; assay type: functional
Influenza A virus [19] = experiment: Ratio of IC50 for influenza A (A/North Carolina/02/2009 (H1N1)) virus harboring neuraminidase H275Y mutant to IC50 for influenza A (A/Washington/10/2008 (H1N1)) virus expressing wild type enzyme by MUNANA substrate based fluorometric assay; assay type: functional

SMILES | IC50 (Influenza A virus [1]) [nM] | IC50 (Influenza A virus [2]) [nM] | IC50 (Influenza A virus [3]) [nM] | Ratio IC50 (Influenza A virus [4]) | IC50 (Influenza A virus [5]) [nM] | Ratio IC50 (Influenza A virus [6]) | IC50 (Influenza A virus [7]) [nM] | Ratio IC50 (Influenza A virus [8]) | Ratio IC50 (Influenza A virus [9]) | IC50 (Influenza A virus [10]) [nM] | Ratio IC50 (Influenza A virus [11]) | IC50 (Influenza A virus [12]) [nM] | Ratio IC50 (Influenza A virus [13]) | IC50 (Influenza A virus [14]) [nM] | IC50 (Influenza A virus [15]) [nM] | Ratio IC50 (Influenza A virus [16]) | IC50 (Influenza A virus [17]) [nM] | Ratio IC50 (Influenza A virus [18]) | Ratio IC50 (Influenza A virus [19])
C/C=C\[C@@H]1C[C@H](C(=O)O)N[C@H]1[C@@H](NC(C)=O)[C@](C)(CCC)OC | 2.32 | 0.91 | 0.84 | 1 | 1.39 | 6 | 1.58 | 1 | 3 | 4.08 | 1 | 2.07 | 5 | 1.76 | 1.09 | 5 | 2.44 | 1 | 1
CCC(CC)[C@H](NC(C)=O)[C@@H]1[C@H](O)[C@@H](C(=O)O)C[C@H]1NC(=N)N [PERAMIVIR ANHYDROUS] | 105 | 13.1 | 13.8 | 1 | 122 | 136 | 84.8 | 1 | 641 | 195 | 173 | 163 | 89 | 150 | 9.24 | 1095 | 97.6 | 1 | 1
